Test results: ChEMBL document CHEMBL1128328, “Identification of efficient pentapeptide substrates for the tyrosine kinase pp60c-src” (J Med Chem, 1995)

Assays:
[1] = molecular target: Proto-oncogene tyrosine-protein kinase Src (Homo sapiens) (UniProt P12931); experiment: Incorporation of 32P into phosphopeptide product (1 mM) in pp60c-src phosphorylation assay
Outline: (§1)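 Human pp60c-src (baculovirus/SF9 recombinant, partially purified), 10 units in 40 µL; 138 mM MOPS pH 7.1, 0.64 mM MgCl2 (calculated free Mg2+ 0.44 mM), BSA 0.37 mg/mL, 200 µM [γ-32P]ATP, 20 µM ADP; peptide at 1 or 3 mM final; 30 min, 30 °C; acid molybdate quench; PEI-cellulose column, 1 M LiCl elution, Cerenkov counting; triplicate, no-peptide blank subtracted.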

[2] = molecular target: Proto-oncogene tyrosine-protein kinase Src (Homo sapiens) (UniProt P12931); experiment: Incorporation of 32P into phosphopeptide product (3 mM) in pp60c-src phosphorylation assay; outline: as §1
[3] = tested on: CC[C@H](C)[C@H](NC(=O)[C@H](C)NC(=O)[C@H](CC(=O)O)NC(=O)[C@H](CCC(=O)O)NC(C)=O)C(=O)N[C@@H](Cc1ccc(O)cc1)C(N)=O; experiment: (§2) Michaelis-Menten (Km) constant for peptide phosphorylation by pp60src
Outline: (§3)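 Same pp60c-src reaction (pH 7.1 MOPS, 200 µM [γ-32P]ATP, 20 µM ADP, 30 min, 30 °C, PEI-cellulose/Cerenkov readout). Two peptide levels, near and ~10× estimated Km (200 µM/2 mM, 25/300 µM, or 50 µM/1 mM depending on peptide). Initial velocities in 4–6 repeats per level, minus zero-time blank. Apparent values from Cornish-Bowden direct linear plot.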

[4] = tested on: CC[C@H](C)[C@H](NC(C)=O)C(=O)N[C@@H](Cc1ccc(O)cc1)C(=O)NCC(=O)N[C@@H](CCC(=O)O)C(=O)N[C@@H](Cc1ccccc1)C(N)=O; experiment: as §2; outline: as §3
[5] = tested on: CC[C@H](C)[C@H](NC(=O)[C@H](CCC(=O)O)NC(=O)[C@H](CCC(=O)O)NC(=O)[C@H](CCC(=O)O)NC(=O)[C@H](C)N)C(=O)N[C@@H](Cc1ccc(O)cc1)C(=O)NCC(=O)N[C@@H](CCC(=O)O)C(=O)N[C@@H](Cc1ccccc1)C(=O)N[C@@H](CCC(=O)O)C(=O)N[C@@H](C)C(=O)N[C@@H](CCCCN)C(=O)N[C@@H](CCCCN)C(=O)N[C@@H](CCCCN)C(=O)N[C@@H](CCCCN)C(=O)O; experiment: as §2; outline: as §3
[6] = tested on: CC[C@H](C)[C@H](NC(=O)[C@H](C)NC(=O)[C@H](CC(=O)O)NC(=O)[C@H](CCC(=O)O)NC(C)=O)C(=O)N[C@@H](Cc1ccc(O)cc1)C(N)=O; experiment: (§4) Maximum enzyme velocity(Vmax) of peptide phosphorylation by pp60src; outline: as §3
[7] = tested on: CC[C@H](C)[C@H](NC(C)=O)C(=O)N[C@@H](Cc1ccc(O)cc1)C(=O)NCC(=O)N[C@@H](CCC(=O)O)C(=O)N[C@@H](Cc1ccccc1)C(N)=O; experiment: as §4; outline: as §3
[8] = tested on: CC[C@H](C)[C@H](NC(=O)[C@H](CCC(=O)O)NC(=O)[C@H](CCC(=O)O)NC(=O)[C@H](CCC(=O)O)NC(=O)[C@H](C)N)C(=O)N[C@@H](Cc1ccc(O)cc1)C(=O)NCC(=O)N[C@@H](CCC(=O)O)C(=O)N[C@@H](Cc1ccccc1)C(=O)N[C@@H](CCC(=O)O)C(=O)N[C@@H](C)C(=O)N[C@@H](CCCCN)C(=O)N[C@@H](CCCCN)C(=O)N[C@@H](CCCCN)C(=O)N[C@@H](CCCCN)C(=O)O; experiment: as §4; outline: as §3

Molecule | CPM x1000 [1] | CPM x1000 [2] | other results
CC[C@H](C)[C@H](NC(=O)[C@H](CCC(=O)O)NC(=O)[C@H](CCC(=O)O)NC(=O)[C@H](CCC(=O)O)NC(=O)[C@H](C)N)C(=O)N[C@@H](Cc1ccc(O)cc1)C(=O)NCC(=O)N[C@@H](CCC(=O)O)C(=O)N[C@@H](Cc1ccccc1)C(=O)N[C@@H](CCC(=O)O)C(=O)N[C@@H](C)C(=O)N[C@@H](CCCCN)C(=O)N[C@@H](CCCCN)C(=O)N[C@@H](CCCCN)C(=O)N[C@@H](CCCCN)C(=O)O | 702 | – | –
Ac-DAEYA-NH2 | – | 23.4 | –
Ac-EDAEYA-NH2 | – | 28.5 | –
Ac-GEGTYGV-NH2 | – | 120 | –
Proto-oncogene tyrosine-protein kinase Src (Homo sapiens) (from UniProt P12931) | – | – | Km [3]: 880 µM; Km [4]: 368 µM; Km [5]: 100 µM; Vmax [6]: 1.86 µM/min/mg; Vmax [7]: 1.02 µM/min/mg; Vmax [8]: 3.06 µM/min/mg

Further lines, with some results ahead:

CPM x1000 [1] | CPM x1000 [2] | Molecule | other results
403 | – | Ac-EDAIY-NH2 | –
63.5 | 89.5 | Ac-EGTYG-NH2 | –
497 | – | Ac-IYGEF-NH2 | –
– | 80.3 | H-RRLIEDAEYAARG-OH | –
